# Measurements gathered from unrelated publications.
# Lines come from different studies, so protocols differ.
# Medium: plasma
SMILES,species,route,dose,setting,Tmax [min]
CC1(CN)CCN(c2cnc3c(Sc4ccncc4Cl)n[nH]c3n2)CC1,male Sprague-Dawley rat,oral,10 mg/kg,,4.98
O=c1cc(-c2ccc(O)c(O)c2)oc2cc(O)cc(O)c12,male Sprague-Dawley rat,oral,30 mg/kg,,30
N#C[C@@]12C[C@@H]1[C@@H](n1cnc3c(N[C@@H](C4CCC4)C4CC4)nc(I)nc31)[C@H](O)[C@@H]2O,male Wistar rat,oral,3 mg/kg,,120
CC(=Nc1ccc(N=Cc2cnccn2)cc1)N(C)C,male Sprague-Dawley rat,oral,200 mg/kg,single dose,≤ 5
O=C1CC[C@H](N2Cc3cc(N4CCN(CC5CCN(c6ccc([C@@H]7c8ccc(O)cc8CC[C@@H]7c7ccccc7)cc6)CC5)CC4)ccc3C2=O)C(=O)N1,male Sprague-Dawley rat,oral,20 mg/kg,fasted,200
CC(=O)CC(=O)C1CC(C)C(=O)C1=O (centres unmarked),male Sprague-Dawley rat,intravenous,20 mg/kg,,6.6
C[C@H]1[C@@H](O)O[C@@H]2O[C@@]3(C)CC[C@H]4[C@H](C)CC[C@@H]1[C@@]24OO3,Sprague-Dawley rat,oral,10 mg/kg,,27
Cc1c(C(=O)O)ccc2c3n(nc12)[C@@H]1[C@H](C3)N(CC2CC2)[C@@]2(C(=O)Nc3cc(Cl)ccc32)[C@H]1c1cccc(Cl)c1F,male rat,oral,2 mg/kg,,78
O=C(C=Cc1ccccc1)Nc1cc(-c2ccnc(N3CCC(O)CC3)c2)ccn1,female Sprague-Dawley rat,oral,50 mg/kg,,30
CN1Cc2c(N)cccc2C(=O)N1C1CCC(=O)NC1=O (centres unmarked),male Sprague-Dawley rat,oral,3 mg/kg,,~18
Nc1ccc(/C=C/C(=O)NCc2cc3cc(-c4ccc(C(=O)N5CCC(F)(F)CC5)cc4)cc(-c4ccc(F)cc4)c3o2)cn1,rat,oral,3 mg/kg,,240
